Only some compounds are listed: those with a hit (about 2.3% of all), similar ones and a draw of the others.
ADAM17 inh: inhibitors of human ADAM17 | P78536 | recombinant ADAM17, EDANS/DABCYL FRET peptide cleavage | inhibition, % at 6.95 µM | actives 0.83% (n = 370,000);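 active means inhibition above the mean of compounds lying between control limits plus 3 SD, set per campaign, cut at about 8.5% in these data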
PLCb3 inh: blocks human PLC-beta3 enzyme activity; AID 720704; Purified PLC-beta3, fluorogenic substrate, fluorescence; Q01970; actives 0.18% (n = 370,000); inhibition, % at 12.2 µM; in the data active means inhibition above about 11%
DDE Tn7 FP inh: DD(E)-Tn7 binding inhibition, primary FP screen; FP displacement of FITC-Tn7 peptide from fibrin DD(E); 0% = median of compound wells per plate; AID 720508; actives 0.13% (n = 370,000); P02675; inhibition, % at 8.3 µM;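 active means inhibition above the mean of compounds falling within the control limits plus 3 SD of them, cut at about 14% in these data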
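system = human fibrin DD(E) protein | quantity = DD(E) 2 µM final | medium = Tris/NaCl/CaCl2 buffer, pH 7.8 | also added = labelled Tn7 tracer, 0.1 µM | compound dosing = single point at 8.3 µM | timing = compound with protein 10 min, then 3 h after probe, room temperature | signal = FP measurement | benchmarks = Aha-Tn7 high control | repeats = one replicate per compound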
Tn6 DDE FP: inhibitors of Tn6 peptide binding to human fibrin DD(E). P02675. Fibrin DD(E) TRITC-Tn6 fluorescence polarization displacement. inhibition, % at 8.3 µM. actives 0.21% (n = 370,000). AID 720509;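 active means inhibition above a per-campaign cutoff: mean of compounds within control limits plus 3 SD, cut at about 15% in these data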
ADAM10 inh: inhibitors of human ADAM10 | O14672 | recombinant ADAM10, EDANS/DABCYL FRET peptide cleavage, 3 h | inhibition, % at 7 µM | actives 0.62% (n = 370,000);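 active means inhibition above a per-campaign cutoff equal to the mean of compounds falling between control-based bounds plus 3 SD, cut at about 20% in these data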
Target sequence (O14672 214-748 limits assumed): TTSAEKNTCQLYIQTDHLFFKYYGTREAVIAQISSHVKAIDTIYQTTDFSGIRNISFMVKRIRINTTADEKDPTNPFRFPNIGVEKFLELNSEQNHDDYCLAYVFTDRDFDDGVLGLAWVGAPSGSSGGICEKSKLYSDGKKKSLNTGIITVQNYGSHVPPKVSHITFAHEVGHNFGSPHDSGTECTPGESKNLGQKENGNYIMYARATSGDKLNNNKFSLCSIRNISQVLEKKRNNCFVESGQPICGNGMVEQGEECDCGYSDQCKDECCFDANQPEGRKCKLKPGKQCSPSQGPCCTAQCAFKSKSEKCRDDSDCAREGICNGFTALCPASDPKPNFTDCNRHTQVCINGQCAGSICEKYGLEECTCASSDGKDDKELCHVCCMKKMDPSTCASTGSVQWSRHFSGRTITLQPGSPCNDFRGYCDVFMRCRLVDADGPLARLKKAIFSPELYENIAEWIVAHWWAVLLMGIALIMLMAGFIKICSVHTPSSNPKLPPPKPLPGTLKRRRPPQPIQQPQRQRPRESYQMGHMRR
PLCg1 inh: PLC-gamma1 (human) inhibition, primary screen; P19174; purified PLC-gamma1, fluorogenic substrate, fluorescence; inhibition, % at 12.2 µM; actives 0.84% (n = 370,000); AID 720700; in the data active means inhibition above about 9.5%
DDE Tn6 FP ctr: counter-screen hit for Tn6 peptide-fibrin DD(E) binding disruption; shares compounds with Tn6 DDE FP; TRITC-Tn6 fluorescence polarization displacement; 0% = median of compound wells, not DMSO; inhibition, % at 8.3 µM; actives 2% (n = 680);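 active means inhibition above the mean of test compounds lying between the control limits plus 3 SD of those, cut at about 14% in these data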
DDE Tn6 confirm: DD(E)-Tn6 binding inhibition, FP confirmation. shares compounds with Tn6 DDE FP. FP displacement of TRITC-Tn6 peptide from DD(E); 0% = per-plate median of test wells. inhibition, % at 8.3 µM. actives 10% (n = 680);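 active means inhibition above the mean of compounds lying within the control limits plus 3 SD, cut at about 16% in these data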
Large screens that a line does not name were inactive (follow-up assays come after a bar, where shown); ! = a repeat was not active.

CC1=C2NC(N)=[N+](Cc3ccc4c(c3)OCO4)CC2n2c(=O)n(-c3ccccc3)c(=O)n2C1 (centres undefined)	none
Cc1cc2cc(CNC(=O)c3ccc(S(=O)(=O)N(C)C)cc3)ccc2n1C	Tn6 DDE FP 65 | DDE Tn6 FP ctr inactive | DDE Tn6 confirm inactive
C[C@H]1[C@@H](OC(=O)NCCc2ccccc2)CC[C@@]23CCCN2C(=O)CCC[C@@H]13	none
O=S(=O)(c1cc(F)ccc1F)N1CCC2(CC1)OCCN2S(=O)(=O)c1cccs1	none
CC(C)NC(=O)N(C)C[C@@H]1OCCCC[C@@H](C)Oc2ccc(NC(=O)Nc3ccc(F)cc3)cc2C(=O)N([C@H](C)CO)C[C@@H]1C	none
O=C(c1cccs1)N1N=C(c2ccc(O)cc2)CC1c1ccccc1 (centres undefined)	none
CC(=O)c1cccc(NC(=O)COC(=O)c2n[nH]c3ccccc23)c1	Tn6 DDE FP 16 | DDE Tn6 FP ctr inactive | DDE Tn6 confirm inactive
Cc1cccc(C)c1-n1nnnc1C1(C)CN(S(C)(=O)=O)CC(=O)N1Cc1ccc(F)cc1 (centres undefined)	Tn6 DDE FP 16 | DDE Tn6 FP ctr inactive | DDE Tn6 confirm inactive
CC(C)CN(CC(C)C)S(=O)(=O)c1cc([N+](=O)[O-])ccc1N1CCCCCC1	none
COc1ccc(C(=O)N[C@@H]2CC[C@@]34CCCN3C(=O)CCC[C@H]4[C@H]2C)cc1	none
COc1ccc(-n2c(=S)[nH]c3cc(C(=O)Nc4ccc(OC)c(OC)c4)ccc3c2=O)cc1	Tn6 DDE FP 16.9 | DDE Tn6 FP ctr inactive | DDE Tn6 confirm inactive
CCN(CC)c1ccc(C=NNC(=O)Cc2cc(=O)[nH][nH]2)c(O)c1	none
C#CCN1CC(COCCCC)Oc2cccc(Oc3ccc(C(C)(C)C)c(C)c3)c2S1(=O)=O (centres undefined)	none
O=C(c1ccc(Br)cc1)N1CCN(S(=O)(=O)c2ccccc2)CC1	Tn6 DDE FP 16 | DDE Tn6 FP ctr inactive | DDE Tn6 confirm inactive
Cc1cc2ccccc2n1CCNC(=O)c1ccc(S(=O)(=O)N2CCCCC2)cc1	Tn6 DDE FP 61.7 | DDE Tn6 FP ctr inactive | DDE Tn6 confirm 31.4
N/C(=N\N=C\c1cccc([N+](=O)[O-])c1)c1nonc1N	none
O=C1CCC(CNc2ccccc2)N1c1ccccc1 (centres undefined)	none
CCOC(=O)CNC(=O)Nc1cccc(Cl)c1C	Tn6 DDE FP 52 | DDE Tn6 FP ctr inactive | DDE Tn6 confirm inactive
COc1ccc2cc(C(=O)Nc3ccc(S(N)(=O)=O)cc3)sc(=O)c2c1OC	Tn6 DDE FP 17.6 | DDE Tn6 FP ctr inactive | DDE Tn6 confirm inactive
Cc1cc2cc(CNC(=O)c3ccc(S(=O)(=O)N4CCOCC4)cc3)ccc2n1C	Tn6 DDE FP 53 | DDE Tn6 FP ctr inactive | DDE Tn6 confirm 19
CCOCCCn1c(=S)[nH]c2cc(C(=O)NCC(OC)OC)ccc2c1=O	Tn6 DDE FP 16 | DDE Tn6 FP ctr inactive | DDE Tn6 confirm inactive
Cc1ccc(NC(=O)C(C)Sc2nnc(C)n2C)cc1 (centres undefined)	Tn6 DDE FP 15.5 | DDE Tn6 FP ctr inactive | DDE Tn6 confirm inactive
Nc1[nH]c(C(=O)c2ccccc2)c(-c2ccc([N+](=O)[O-])cc2)c1C(=O)NCCc1c[nH]c2ccccc12	none
O=C(O)c1ccccc1-c1c2cc(I)c(=O)c(I)c-2oc2c(I)c(O)c(I)cc12	Tn6 DDE FP active | DDE Tn6 FP ctr inactive | DDE Tn6 confirm 93
O=C(NCc1ccco1)c1ccc(N2CCCCC2)c([N+](=O)[O-])c1	none
COc1ccc(NC(=O)c2oc3ccccc3c2NC(=O)COc2ccccc2OC)c(OC)c1	Tn6 DDE FP 18 | DDE Tn6 FP ctr inactive | DDE Tn6 confirm inactive
COc1ccc(NC(=O)c2oc3ccccc3c2NC(=O)c2ccc(OC)c(OC)c2)c(OC)c1	none
Cc1cc2cc(CNS(=O)(=O)c3ccc4ccccc4c3)ccc2n1C	Tn6 DDE FP 49.6 | DDE Tn6 FP ctr inactive | DDE Tn6 confirm 19.6
CC1CN(C(=O)c2ccc(COc3ccccc3Br)o2)CC(C)O1 (centres undefined)	Tn6 DDE FP 21.3 | DDE Tn6 FP ctr inactive | DDE Tn6 confirm inactive
COc1cc2sc3ccc(-c4ccc(CN5CCOCC5)cc4)cc3c(=O)c2cc1OC	Tn6 DDE FP 18 | DDE Tn6 FP ctr inactive | DDE Tn6 confirm inactive
O=C(O)c1ccc(-n2nc(C(F)(F)F)c3c2CCCC3)cc1	Tn6 DDE FP 21! | DDE Tn6 FP ctr inactive | DDE Tn6 confirm inactive
COC(=O)[C@]12C[C@H](CC(=O)NCc3ccc(OC)c(OC)c3)C(=O)N(CCc3ccc(OC)c(OC)c3)C1=C[C@H](COCc1ccccc1)O[C@@H]2C	Tn6 DDE FP 15.3 | DDE Tn6 FP ctr inactive | DDE Tn6 confirm inactive
O=C(CSc1nnc(CNC(=O)c2ccco2)o1)NC1CCCC1	Tn6 DDE FP 15.9 | DDE Tn6 FP ctr inactive | DDE Tn6 confirm inactive
CC(C)C[C@H](NC1(C(=O)NC2CCCCC2)CCCCC1)C(=O)NCCc1c[nH]c2ccccc12	none
CCOC(=O)c1c(C)[nH]c(O)c1C=Nc1ccc(C(F)(F)F)cc1	none
CCOc1ccccc1N(CC(=O)N1CCCC1)S(C)(=O)=O	Tn6 DDE FP 15.7 | DDE Tn6 FP ctr inactive | DDE Tn6 confirm inactive
C=CC[C@H](CC(=O)N(CCO)Cc1ccccc1)C(=O)N[C@H](COC(=O)[C@H](CC=C)CC(=O)OC(C)(C)C)Cc1c[nH]c2ccccc12	none
COC(=O)c1ccc2c(c1)SC1=C(CCCC1=O)N2	Tn6 DDE FP 22 | DDE Tn6 FP ctr inactive | DDE Tn6 confirm 24
Cc1cc2ccccc2n1CCNC(=O)Cc1ccccc1	Tn6 DDE FP 25.6 | DDE Tn6 FP ctr inactive | DDE Tn6 confirm inactive
CCOC(=O)c1ccc(NC(=O)c2nc[nH]c2C(=O)N[C@@H](CC(C)C)C(=O)OC(C)(C)C)cc1	none
CCCCNC(=O)CCC(=O)Nc1ccc2nc(N3CCCCC3)cc(C)c2c1	Tn6 DDE FP 16.1 | DDE Tn6 FP ctr inactive | DDE Tn6 confirm inactive
CN(C)C(=O)c1cccc(-c2cnc3c(NC=O)cc(-c4ccccc4N(C)C)cn23)c1	Tn6 DDE FP 31 | DDE Tn6 FP ctr inactive | DDE Tn6 confirm inactive
CC(=O)CC[C@H]1CC[C@]2(CCCN(C(=O)c3ccc4ccccc4n3)C2)O1	none
COc1ccc(C2c3ccc4ccccc4c3Oc3ncn(CCCO)c(=N)c32)cc1OC (centres undefined)	none
Cc1cc(C)c(S(=O)(=O)NCc2ccc3c(c2)cc(C)n3C)c(C)c1	Tn6 DDE FP 58.9 | DDE Tn6 FP ctr inactive | DDE Tn6 confirm inactive

High-throughput results from PubChem BioAssay.
